Measurements from ChEMBL document CHEMBL4680131, “Fangchinoline derivatives induce cell cycle arrest and apoptosis in human leukemia cell lines via suppression of the PI3K/AKT and MAPK signaling pathway” (Eur J Med Chem, 2020).
pIC50: −log10 of the molar value.

Columns and labels:
K562 = test: Cytotoxicity against human K562 cells assessed as reduction in cell viability incubated for 48 hrs by MTT assay; format: functional, cell-based; conditions: K562, 48 h
Procedure, shortened: (§1)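 MTT viability after 48 h exposure. Cells (1×10^4/well) were allowed 24 h at 37 °C before dosing. Leukemia lines were grown in RPMI and breast lines in high-glucose DMEM, each with 5% FBS under 5% CO2. MTT was added for 4 h, formazan dissolved in DMSO, and absorbance read at 490 nm. Triplicate wells; values averaged over at least 3 independent experiments.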

MCF7 = test: Cytotoxicity against human MCF-7 cells assessed as reduction in cell viability incubated for 48 hrs by MTT assay; format: functional, cell-based; conditions: MCF7, 48 h; procedure, shortened: as §1
HEL = test: Cytotoxicity against human HEL cells assessed as reduction in cell viability incubated for 48 hrs by MTT assay; format: functional, cell-based; procedure, shortened: as §1
MDA-MB-231 = test: Cytotoxicity against human MDA-MB-231 cells assessed as reduction in cell viability incubated for 48 hrs by MTT assay; format: functional, cell-based; conditions: MDA-MB-231, 48 h; procedure, shortened: as §1
[1] = Inhibition of AKT (unknown origin) by ELISA assay; parameters: species or system Homo sapiens
Procedure, shortened: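 Akt kinase activity kit run per the manufacturer's protocol. Akt source was lysate of compound-treated human leukemia HEL cells, purified on a Mono Q anion-exchange column before the kinase measurement. HEL cells were grown in RPMI with 5% FBS at 37 °C and 5% CO2. The value is reported as an IC50.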

COc1ccc2cc1Oc1ccc(cc1)C[C@H]1c3cc(c(OC)cc3CCN1C)Oc1c(OC(=O)N3c4ccccc4Sc4ccccc43)c(OC)cc3c1[C@H](C2)N(C)CC3
pIC50 (K562): 4.91 | pIC50 (MCF7): 4.68 | pIC50 (HEL): 4.75 | pIC50 (MDA-MB-231): 4.99

COc1ccc2cc1Oc1ccc(cc1)C[C@H]1c3cc(c(OC)cc3CCN1C)Oc1c(O)c(OC)cc3c1[C@H](C2)N(C)CC3 [FANGCHINOLINE]
pIC50 [1]: < 4.70 | pIC50 (K562): 5.23 | pIC50 (MCF7): 4.76 | pIC50 (HEL): 4.64 | pIC50 (MDA-MB-231): 4.23

COc1ccc2cc1Oc1ccc(cc1)C[C@H]1c3cc(c(OC)cc3CCN1C)Oc1c(OC(=O)CCl)c(OC)cc3c1[C@H](C2)N(C)CC3
pIC50 (K562): 4.91 | pIC50 (MCF7): 4.52 | pIC50 (HEL): 4.97 | pIC50 (MDA-MB-231): 5.00

COc1ccc2cc1Oc1ccc(cc1)C[C@H]1c3cc(c(OC)cc3CCN1C)Oc1c(OC(=O)CBr)c(OC)cc3c1[C@H](C2)N(C)CC3
pIC50 (K562): 4.85 | pIC50 (MCF7): 4.66 | pIC50 (HEL): 4.59 | pIC50 (MDA-MB-231): 4.75

COc1ccc2cc1Oc1ccc(cc1)C[C@H]1c3cc(c(OC)cc3CCN1C)Oc1c(OC(=O)CCCl)c(OC)cc3c1[C@H](C2)N(C)CC3
pIC50 (K562): 5.19 | pIC50 (MCF7): 4.73 | pIC50 (HEL): 5.32 | pIC50 (MDA-MB-231): 5.02

COc1ccc2cc1Oc1ccc(cc1)C[C@H]1c3cc(c(OC)cc3CCN1C)Oc1c(OC(=O)c3cccc(Cl)c3)c(OC)cc3c1[C@H](C2)N(C)CC3
pIC50 (K562): 5.42 | pIC50 (MCF7): 5.35 | pIC50 (HEL): 5.37 | pIC50 (MDA-MB-231): 5.10

COc1ccc2cc1Oc1ccc(cc1)C[C@H]1c3cc(c(OC)cc3CCN1C)Oc1c(OC(=O)c3ccc(Cl)cc3)c(OC)cc3c1[C@H](C2)N(C)CC3
pIC50 (K562): 5.55 | pIC50 (MCF7): 5.06 | pIC50 (HEL): 5.55 | pIC50 (MDA-MB-231): 5.12

COc1ccc2cc1Oc1ccc(cc1)C[C@H]1c3cc(c(OC)cc3CCN1C)Oc1c(OC(=O)CCCCl)c(OC)cc3c1[C@H](C2)N(C)CC3
pIC50 (K562): 5.18 | pIC50 (MCF7): 4.91 | pIC50 (HEL): 5.10 | pIC50 (MDA-MB-231): 5.06

COc1ccc2cc1Oc1ccc(cc1)C[C@H]1c3cc(c(OC)cc3CCN1C)Oc1c(OC(=O)c3ccc(Br)cc3)c(OC)cc3c1[C@H](C2)N(C)CC3
pIC50 (K562): 5.51 | pIC50 (MCF7): 5.16 | pIC50 (HEL): 5.64 | pIC50 (MDA-MB-231): 5.25

CC[C@]1(O)C[C@@H]2CN(CCc3c([nH]c4ccccc34)[C@@](C(=O)OC)(c3cc4c(cc3OC)N(C)[C@H]3[C@@](O)(C(=O)OC)[C@H](OC(C)=O)[C@]5(CC)C=CCN6CC[C@]43[C@@H]65)C2)C1 [VINBLASTINE]
pIC50 (K562): 5.02 | pIC50 (MCF7): 4.43 | pIC50 (HEL): 4.80 | pIC50 (MDA-MB-231): 4.75

COc1ccc2cc1Oc1ccc(cc1)C[C@H]1c3cc(c(OC)cc3CCN1C)Oc1c(OC(=O)c3ccc(Cl)c(Cl)c3)c(OC)cc3c1[C@H](C2)N(C)CC3
pIC50 (K562): 5.07 | pIC50 (MCF7): 4.96 | pIC50 (HEL): 5.34 | pIC50 (MDA-MB-231): 4.74

COc1ccc2cc1Oc1ccc(cc1)C[C@H]1c3cc(c(OC)cc3CCN1C)Oc1c(OC)c(OC)cc3c1[C@H](C2)N(C)CC3 [FANCHININ]
pIC50 (K562): 5.19 | pIC50 (MCF7): 4.71 | pIC50 (HEL): 4.70 | pIC50 (MDA-MB-231): 4.73

COc1ccc2cc1Oc1ccc(cc1)C[C@H]1c3cc(c(OC)cc3CCN1C)Oc1c(OC(=O)C3CC3)c(OC)cc3c1[C@H](C2)N(C)CC3
pIC50 (K562): 4.76 | pIC50 (MCF7): < 4.00 | pIC50 (HEL): 4.67 | pIC50 (MDA-MB-231): 4.87

COc1ccc2cc1Oc1ccc(cc1)C[C@H]1c3cc(c(OC)cc3CCN1C)Oc1c(OC(=O)C(C)(C)C)c(OC)cc3c1[C@H](C2)N(C)CC3
pIC50 (K562): 5.39 | pIC50 (MCF7): 5.11 | pIC50 (HEL): 5.43 | pIC50 (MDA-MB-231): 5.07

COc1ccc2cc1Oc1ccc(cc1)C[C@H]1c3cc(c(OC)cc3CCN1C)Oc1c(OC(=O)/C=C/c3ccccc3)c(OC)cc3c1[C@H](C2)N(C)CC3
pIC50 (K562): 5.03 | pIC50 (MCF7): 4.79 | pIC50 (HEL): 4.99 | pIC50 (MDA-MB-231): 5.10

CCN(C)C(=O)Oc1c(OC)cc2c3c1Oc1cc4c(cc1OC)CCN(C)[C@H]4Cc1ccc(cc1)Oc1cc(ccc1OC)C[C@@H]3N(C)CC2
pIC50 (K562): 5.23 | pIC50 (MCF7): 4.69 | pIC50 (HEL): 5.46 | pIC50 (MDA-MB-231): 5.00

COc1ccc2cc1Oc1ccc(cc1)C[C@H]1c3cc(c(OC)cc3CCN1C)Oc1c(OC(=O)C=C(C)C)c(OC)cc3c1[C@H](C2)N(C)CC3
pIC50 (K562): 5.27 | pIC50 (MCF7): < 4.00 | pIC50 (HEL): 5.29 | pIC50 (MDA-MB-231): 4.99

C=CC(=O)Oc1c(OC)cc2c3c1Oc1cc4c(cc1OC)CCN(C)[C@H]4Cc1ccc(cc1)Oc1cc(ccc1OC)C[C@@H]3N(C)CC2
pIC50 (K562): 5.17 | pIC50 (MCF7): 5.14 | pIC50 (HEL): 5.37 | pIC50 (MDA-MB-231): 5.30

CCCCCC(=O)Oc1c(OC)cc2c3c1Oc1cc4c(cc1OC)CCN(C)[C@H]4Cc1ccc(cc1)Oc1cc(ccc1OC)C[C@@H]3N(C)CC2
pIC50 (K562): 4.88 | pIC50 (MCF7): 4.92 | pIC50 (HEL): 4.68 | pIC50 (MDA-MB-231): 4.95

COc1ccc2cc1Oc1ccc(cc1)C[C@H]1c3cc(c(OC)cc3CCN1C)Oc1c(OC(=O)c3c(Cl)cc(Cl)cc3Cl)c(OC)cc3c1[C@H](C2)N(C)CC3
pIC50 (K562): 5.12 | pIC50 (MCF7): 4.74 | pIC50 (HEL): 5.12 | pIC50 (MDA-MB-231): 4.64

CCN(CC)C(=O)Oc1c(OC)cc2c3c1Oc1cc4c(cc1OC)CCN(C)[C@H]4Cc1ccc(cc1)Oc1cc(ccc1OC)C[C@@H]3N(C)CC2
pIC50 (K562): 5.43 | pIC50 (MCF7): 4.63 | pIC50 (HEL): 5.53 | pIC50 (MDA-MB-231): 5.04

C=CCCCCCCCCC(=O)Oc1c(OC)cc2c3c1Oc1cc4c(cc1OC)CCN(C)[C@H]4Cc1ccc(cc1)Oc1cc(ccc1OC)C[C@@H]3N(C)CC2
pIC50 (K562): 4.98 | pIC50 (MCF7): 5.07 | pIC50 (HEL): 4.80 | pIC50 (MDA-MB-231): 4.88

COc1ccc2cc1Oc1ccc(cc1)C[C@H]1c3cc(c(OC)cc3CCN1C)Oc1c(OC(=O)c3ccccc3Cl)c(OC)cc3c1[C@H](C2)N(C)CC3
pIC50 (K562): 5.45 | pIC50 (MCF7): 5.20 | pIC50 (HEL): 5.49 | pIC50 (MDA-MB-231): 5.27

COc1ccc2cc1Oc1ccc(cc1)C[C@H]1c3cc(c(OC)cc3CCN1C)Oc1c(OC(=O)c3cccc4ccccc34)c(OC)cc3c1[C@H](C2)N(C)CC3
pIC50 (K562): 5.34 | pIC50 (MCF7): 5.09 | pIC50 (HEL): 5.46 | pIC50 (MDA-MB-231): 4.78

COc1ccc2cc1Oc1ccc(cc1)C[C@H]1c3cc(c(OC)cc3CCN1C)Oc1c(OC(=O)N3CCCOC3)c(OC)cc3c1[C@H](C2)N(C)CC3
pIC50 (K562): 4.80 | pIC50 (MCF7): 4.60 | pIC50 (HEL): 4.40 | pIC50 (MDA-MB-231): 4.82

COc1ccc2cc1Oc1ccc(cc1)C[C@H]1c3cc(c(OC)cc3CCN1C)Oc1c(OC(=O)C(Cl)(Cl)Cl)c(OC)cc3c1[C@H](C2)N(C)CC3
pIC50 (K562): 5.48 | pIC50 (MCF7): 5.15 | pIC50 (HEL): 5.45 | pIC50 (MDA-MB-231): 5.39

COc1ccc2cc1Oc1ccc(cc1)C[C@H]1c3cc(c(OC)cc3CCN1C)Oc1c(OC(=O)c3ccc(Cl)cc3Cl)c(OC)cc3c1[C@H](C2)N(C)CC3
pIC50 (K562): 5.21 | pIC50 (MCF7): < 4.00 | pIC50 (HEL): 4.99 | pIC50 (MDA-MB-231): 4.55
